In ChEMBL document CHEMBL5252510, “A Novel Potent Oral Series of VEGFR2 Inhibitors Abrogate Tumor Growth by Inhibiting Angiogenesis” (J Med Chem, 2016):

Key:
[1] = target: Vascular endothelial growth factor receptor 3 (Homo sapiens, UniProt P35916); experiment: Inhibition of human recombinant GST-fused VEGFR3 kinase domain transphosphorylation expressed in baculovirus expression system using poly-Glu-Tyr (4:1) as substrate measured after 10 mins in presence of gamma-[33P]-ATP by scintillation counting analysis
Sequence of Vascular endothelial growth factor receptor 3 (P35916 whole entry, the tested form may be a part): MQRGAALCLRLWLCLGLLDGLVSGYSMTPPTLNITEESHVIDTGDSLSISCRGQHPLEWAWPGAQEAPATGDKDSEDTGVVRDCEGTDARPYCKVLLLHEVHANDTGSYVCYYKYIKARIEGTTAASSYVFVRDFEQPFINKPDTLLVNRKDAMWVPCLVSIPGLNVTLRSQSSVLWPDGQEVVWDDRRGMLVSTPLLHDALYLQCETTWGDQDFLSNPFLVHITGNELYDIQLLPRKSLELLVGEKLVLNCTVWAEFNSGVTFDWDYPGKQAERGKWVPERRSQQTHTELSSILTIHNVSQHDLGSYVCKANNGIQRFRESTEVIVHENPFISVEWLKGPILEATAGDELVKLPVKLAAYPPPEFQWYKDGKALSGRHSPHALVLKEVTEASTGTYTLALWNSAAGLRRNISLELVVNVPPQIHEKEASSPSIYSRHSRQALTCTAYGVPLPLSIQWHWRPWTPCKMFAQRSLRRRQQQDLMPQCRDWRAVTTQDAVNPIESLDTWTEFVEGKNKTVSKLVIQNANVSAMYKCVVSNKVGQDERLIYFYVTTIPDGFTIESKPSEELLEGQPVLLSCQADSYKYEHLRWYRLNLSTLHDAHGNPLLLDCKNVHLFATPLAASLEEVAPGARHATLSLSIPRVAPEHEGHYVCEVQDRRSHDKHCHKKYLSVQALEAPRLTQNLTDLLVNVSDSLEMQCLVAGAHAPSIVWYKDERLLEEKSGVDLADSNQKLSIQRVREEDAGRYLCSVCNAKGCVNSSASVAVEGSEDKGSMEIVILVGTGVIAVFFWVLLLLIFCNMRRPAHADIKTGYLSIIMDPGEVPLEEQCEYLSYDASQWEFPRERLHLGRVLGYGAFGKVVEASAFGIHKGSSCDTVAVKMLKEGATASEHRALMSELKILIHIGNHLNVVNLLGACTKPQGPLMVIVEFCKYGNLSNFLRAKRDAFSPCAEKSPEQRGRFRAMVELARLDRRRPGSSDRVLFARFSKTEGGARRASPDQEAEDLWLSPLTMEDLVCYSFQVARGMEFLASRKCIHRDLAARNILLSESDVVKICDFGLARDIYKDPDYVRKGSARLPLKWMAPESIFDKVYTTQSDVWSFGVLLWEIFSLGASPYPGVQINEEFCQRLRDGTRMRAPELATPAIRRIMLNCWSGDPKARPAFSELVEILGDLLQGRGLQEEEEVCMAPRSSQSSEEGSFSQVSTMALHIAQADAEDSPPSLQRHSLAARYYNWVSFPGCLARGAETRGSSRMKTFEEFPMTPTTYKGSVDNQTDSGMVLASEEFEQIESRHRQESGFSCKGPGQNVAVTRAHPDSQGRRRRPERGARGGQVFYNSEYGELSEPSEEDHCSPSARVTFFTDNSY
Summary of the method: (§1)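 GST-fused kinase domains were expressed in baculovirus and purified on glutathione-Sepharose. 10 min at ambient temperature, stopped with EDTA. Filter binding and scintillation counting. IC50 by linear regression of percent inhibition.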

[2] = target: Vascular endothelial growth factor receptor 1 (Homo sapiens, UniProt P17948); experiment: Inhibition of human recombinant GST-fused VEGFR1 kinase domain transphosphorylation expressed in baculovirus expression system using poly-Glu-Tyr (4:1) as substrate measured after 10 mins in presence of gamma-[33P]-ATP by scintillation counting analysis; summary of the method: as §1
Sequence of Vascular endothelial growth factor receptor 1 (P17948 whole entry, the tested form may be a part): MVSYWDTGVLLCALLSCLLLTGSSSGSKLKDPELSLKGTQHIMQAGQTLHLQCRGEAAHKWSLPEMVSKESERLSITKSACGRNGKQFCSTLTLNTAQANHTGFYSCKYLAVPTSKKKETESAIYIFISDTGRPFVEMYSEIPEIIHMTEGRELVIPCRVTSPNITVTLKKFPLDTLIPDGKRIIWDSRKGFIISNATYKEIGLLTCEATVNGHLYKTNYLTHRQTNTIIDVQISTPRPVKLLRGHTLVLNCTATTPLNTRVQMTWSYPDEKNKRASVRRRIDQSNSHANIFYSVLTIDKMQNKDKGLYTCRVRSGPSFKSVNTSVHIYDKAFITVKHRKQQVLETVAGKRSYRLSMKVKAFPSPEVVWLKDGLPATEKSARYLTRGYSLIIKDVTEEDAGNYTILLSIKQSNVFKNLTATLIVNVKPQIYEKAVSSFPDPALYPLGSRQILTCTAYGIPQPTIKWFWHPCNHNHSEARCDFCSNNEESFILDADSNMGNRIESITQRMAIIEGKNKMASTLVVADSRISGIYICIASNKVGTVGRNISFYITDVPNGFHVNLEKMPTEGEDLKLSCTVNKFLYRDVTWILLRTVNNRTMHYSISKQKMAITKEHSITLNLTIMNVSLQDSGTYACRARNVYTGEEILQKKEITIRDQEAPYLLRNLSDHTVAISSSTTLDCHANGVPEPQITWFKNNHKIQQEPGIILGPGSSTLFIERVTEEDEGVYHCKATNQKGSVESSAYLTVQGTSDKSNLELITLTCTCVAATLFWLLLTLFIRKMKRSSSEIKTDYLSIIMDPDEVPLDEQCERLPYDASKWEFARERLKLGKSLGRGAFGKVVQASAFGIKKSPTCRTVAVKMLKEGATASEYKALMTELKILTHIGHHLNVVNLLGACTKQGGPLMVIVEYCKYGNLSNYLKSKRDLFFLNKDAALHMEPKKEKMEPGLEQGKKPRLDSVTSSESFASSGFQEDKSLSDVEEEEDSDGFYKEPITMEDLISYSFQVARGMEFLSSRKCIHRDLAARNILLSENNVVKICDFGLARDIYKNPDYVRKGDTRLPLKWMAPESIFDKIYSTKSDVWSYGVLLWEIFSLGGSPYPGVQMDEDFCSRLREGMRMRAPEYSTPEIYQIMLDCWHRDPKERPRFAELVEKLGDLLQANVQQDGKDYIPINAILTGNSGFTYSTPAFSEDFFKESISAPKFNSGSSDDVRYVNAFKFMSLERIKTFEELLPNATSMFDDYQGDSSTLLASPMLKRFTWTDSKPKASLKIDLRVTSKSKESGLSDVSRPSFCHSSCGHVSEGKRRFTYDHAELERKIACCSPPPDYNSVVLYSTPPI

[3] = Toxicity in C57BL/6jNpa mouse harbouring mouse B16-BL6 cells assessed as effect on animal behavior at 3 mg/kg, po qd administered started on day 7 post implantation measured after 21 days; assay type: organism-based; settings: in vivo, 504 h, time 7-21 day
Summary of the method: (§2)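 Female C57BL/6JNpa mice received 50000 B16/BL6 cells intradermally in both ear pinnae. Randomized on day 7 into groups of 5–6, then dosed 3 mg/kg p.o. daily in PEG200/PEG300 for 14 days. Behavior and well-being were observed. On day 21, blood was analysed for platelet, red and white cell counts and hematocrit.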

[4] = Toxicity in C57BL/6jNpa mouse harbouring mouse B16-BL6 cells assessed as effect on animal well-being at 3 mg/kg, po qd administered started on day 7 post implantation measured after 21 days; assay type: organism-based; settings: in vivo, 504 h, time 7-21 day; summary of the method: as §2
[5] = Toxicity in C57BL/6jNpa mouse harbouring mouse B16-BL6 cells assessed as drug tolerability at 3 mg/kg, po qd administered started on day 7 post implantation measured after 21 days; assay type: organism-based; settings: in vivo, 504 h, time 7-21 day; summary of the method: as §2
BaF3 [6] = experiment: Antiproliferative activity against mouse BaF3 cells expressing Tel-KDR-myc1.3 assessed as cell growth inhibition measured after 72 hrs by Alamar Blue assay; settings: BaF3, 72 h
BaF3 [7] = experiment: Antiproliferative activity against mouse BaF3 cells expressing ERBB2 V659E mutant assessed as cell growth inhibition measured after 72 hrs by Alamar Blue assay; settings: BaF3, 72 h
BaF3 [8] = experiment: Antiproliferative activity against mouse BaF3 cells expressing Tel-FGFR3 assessed as cell growth inhibition measured after 72 hrs by Alamar Blue assay; settings: BaF3, 72 h
BaF3 [9] = experiment: Antiproliferative activity against mouse BaF3 cells expressing Tel-IGF-1R assessed as cell growth inhibition measured after 72 hrs by Alamar Blue assay; settings: BaF3, 72 h
BaF3 [10] = experiment: Antiproliferative activity against mouse BaF3 cells expressing KIT D816V mutant assessed as cell growth inhibition measured after 72 hrs by Alamar Blue assay; settings: BaF3, 72 h
BaF3 [11] = experiment: Antiproliferative activity against mouse BaF3 cells expressing Trp-MET assessed as cell growth inhibition measured after 72 hrs by Alamar Blue assay; settings: BaF3, 72 h
BaF3 [12] = experiment: Antiproliferative activity against mouse BaF3 cells expressing PTC3-RET assessed as cell growth inhibition measured after 72 hrs by Alamar Blue assay; settings: BaF3, 72 h
BaF3 [13] = experiment: Antiproliferative activity against mouse BaF3 cells assessed as cell growth inhibition measured after 72 hrs by Alamar Blue assay; settings: BaF3, 72 h
BaF3 [14] = experiment: Antiproliferative activity against mouse BaF3 cells expressing NPM-ALK assessed as cell growth inhibition measured after 72 hrs by Alamar Blue assay; settings: BaF3, 72 h
HUVEC = experiment: Antiproliferative activity against VEGF-stimulated HUVEC cells assessed as cell growth inhibition measured after 24 hrs by BrdUrd incorporation based spectrophotometric analysis; settings: Homo sapiens
B16-BL6 [15] = experiment: Antitumor activity against mouse B16-BL6 cells implanted in C57BL/6jNpa mouse assessed as primary tumor growth inhibition at 3 mg/kg, po qd administered started on day 7 post implantation measured after 21 days relative to control; assay type: functional; settings: time 7-21 day, read-out: TGI
Summary of the method: (§3)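 Female C57BL/6JNpa mice, 50000 B16/BL6 cells intradermally in both ear pinnae; primary tumor area (mm²) imaged days 7, 14, 21; randomized day 7 into groups of 5-6, oral dosing in PEG200 or PEG300 vehicle daily (or every 2 days) for 14 days; day 21 cervical lymph nodes weighed, metastasis lysates assayed for TIE-2 by ELISA; T/C ratios.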

[16] = Toxicity in C57BL/6jNpa mouse harbouring mouse B16-BL6 cells assessed as effect on body weight at 3 mg/kg, po qd administered started on day 7 post implantation measured after 21 days; assay type: organism-based; settings: in vivo, 504 h, time 7-21 day
Summary of the method: (§4)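 B16/BL6 melanoma cells (50000) injected intradermally into dorsal pinna of both ears of female mice (18–20 g). Randomized on day 7 into groups of 5-6 by primary tumor size, then dosed orally once daily for 14 days in PEG300 or PEG200. Sacrificed day 21; blood analysed directly for platelets, red and white cell counts, hematocrit. Body and spleen weight recorded versus healthy naive mouse.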

[17] = Toxicity in C57BL/6jNpa mouse harbouring mouse B16-BL6 cells assessed as effect on spleen weight at 3 mg/kg, po qd administered started on day 7 post implantation measured after 21 days; assay type: organism-based; settings: in vivo, 504 h, time 7-21 day; summary of the method: as §4
B16-BL6 [18] = experiment: Antitumor activity against mouse B16-BL6 cells implanted in C57BL/6jNpa mouse assessed as primary tumor growth inhibition by measuring T/C ratio at 3 mg/kg, po qd administered started on day 7 post implantation measured after 21 days; assay type: functional; settings: time 7-21 day; summary of the method: as §3
B16-BL6 [19] = experiment: Antitumor activity against mouse B16-BL6 cells implanted in C57BL/6jNpa mouse assessed as metastatic tumor growth inhibition by measuring T/C ratio at 3 mg/kg, po qd administered started on day 7 post implantation measured after 21 days; assay type: functional; settings: time 7-21 day; summary of the method: as §3
[20] = Half-life in Sprague-Dawley rat at 3 mg/kg, iv measured upto 24 hrs by HPLC/UV analysis; assay type: ADME, organism-based; settings: in vivo
Summary of the method: (§5)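 Female Sprague Dawley rats, 8 weeks old, catheterized in the jugular vein and femoral artery, recovered 96 h. IV dose 3 mg/kg in ethanol/NMP/PEG400/5 % glucose (10/10/50/30). n=2. Plasma sampled at 5, 15, 30 min and 1, 2, 4, 6, 8, 24 h.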

[21] = Clearance in Sprague-Dawley rat at 3 mg/kg, iv measured upto 24 hrs by HPLC/UV analysis; assay type: ADME, organism-based; settings: in vivo; summary of the method: as §5
[22] = Tmax in Sprague-Dawley rat at 50 mg/kg, po measured upto 24 hrs by HPLC/UV analysis; assay type: ADME, organism-based; settings: in vivo
Summary of the method: (§6)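 Female Sprague Dawley rats, 8 weeks old, catheterized. Oral suspension in 0.5 % carboxymethyl cellulose at 50 mg/kg, n=3. Bioavailability taken against 3 mg/kg iv. Plasma sampled 5 min–24 h. Cmax and AUC(0–∞) dose-normalized.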

[23] = Dose normalized Cmax in Sprague-Dawley rat at 50 mg/kg, po measured upto 24 hrs by HPLC/UV analysis; assay type: ADME, organism-based; settings: in vivo; summary of the method: as §6
[24] = Oral bioavailability in Sprague-Dawley rat at 50 mg/kg measured upto 24 hrs by HPLC/UV analysis; assay type: ADME, organism-based; settings: in vivo; summary of the method: as §6
[25] = Toxicity in C57BL/6jNpa mouse harbouring mouse B16-BL6 cells assessed as effect on red blood cell count at 3 mg/kg, po qd administered started on day 7 post implantation measured after 21 days; assay type: organism-based; settings: in vivo, 504 h, time 7-21 day; summary of the method: as §4
[26] = Toxicity in C57BL/6jNpa mouse harbouring mouse B16-BL6 cells assessed as effect on blood platelet count at 3 mg/kg, po qd administered started on day 7 post implantation measured after 21 days; assay type: organism-based; settings: in vivo, 504 h, time 7-21 day; summary of the method: as §2

SMILES	IC50 [1]	IC50 [2]	IC50 (BaF3 [6])	IC50 (BaF3 [7])	IC50 (BaF3 [8])	IC50 (BaF3 [9])	IC50 (BaF3 [10])	IC50 (BaF3 [11])	IC50 (BaF3 [12])	IC50 (BaF3 [13])	IC50 (BaF3 [14])	Activity [3]	Activity [4]	Activity [5]	IC50 (HUVEC)	inhibition in vivo at 3 mg/kg (B16-BL6 [15])	Activity [16]	Activity [17]	T/C (B16-BL6 [18])	T/C (B16-BL6 [19])	further results
O=C(Nc1cccc(C(F)(F)F)c1)c1cccc2cc(Oc3cc(CO)ncn3)ccc12 [BFH-772]	1100 nM	1700 nM	2 nM	> 10000 nM	6540 nM	7200 nM	> 10000 nM	> 10000 nM	104 nM	> 10000 nM	> 10000 nM	Non-Toxic	Non-Toxic	Non-Toxic	< 0.01 nM	54%	Non-Toxic	Non-Toxic	0.26	0.17	–
Nc1nccc(Oc2ccc3c(C(=O)Nc4cccc(C(F)(F)F)c4)cccc3c2)n1	420 nM	820 nM	4 nM	> 10000 nM	8270 nM	> 10000 nM	> 10000 nM	> 10000 nM	152 nM	> 10000 nM	> 10000 nM	Non-Toxic	Non-Toxic	Non-Toxic	0.12 nM	54%	Non-Toxic	Non-Toxic	0.46	0.29	–
Nc1cc(Oc2ccc3c(C(=O)Nc4ccc(F)c(C(F)(F)F)c4)cccc3c2)ncn1	235 nM	333 nM	5 nM	> 10000 nM	2660 nM	> 10000 nM	7800 nM	> 10000 nM	40 nM	> 10000 nM	> 10000 nM	Non-Toxic	Non-Toxic	Non-Toxic	0.003 nM	54%	Non-Toxic	Non-Toxic	0.34	0.04	half-life [20]: 18.3 h; clearance [21]: 0.833 mL/min/kg; Tmax [22]: 8 h; Cmax/dose [23]: 80 nM; bioavailability [24]: 9%; Activity [25]: Non-Toxic; Activity [26]: Non-Toxic

These reach a lower IC50 [1]. Values come first.

IC50 [1]	IC50 [2]	IC50 (BaF3 [6])	IC50 (BaF3 [7])	IC50 (BaF3 [8])	IC50 (BaF3 [9])	IC50 (BaF3 [10])	IC50 (BaF3 [11])	IC50 (BaF3 [12])	IC50 (BaF3 [13])	IC50 (BaF3 [14])	SMILES	Activity [3]	Activity [4]	Activity [5]	IC50 (HUVEC)	inhibition in vivo at 3 mg/kg (B16-BL6 [15])	Activity [16]	Activity [17]	T/C (B16-BL6 [18])	T/C (B16-BL6 [19])	further results
177 nM	223 nM	9 nM	> 10000 nM	8260 nM	8900 nM	8510 nM	> 10000 nM	226 nM	> 10000 nM	> 10000 nM	Nc1nccc(Oc2ccc3c(C(=O)Nc4ccc(F)c(C(F)(F)F)c4)cccc3c2)n1	Non-Toxic	Non-Toxic	Non-Toxic	0.077 nM	54%	Non-Toxic	Non-Toxic	0.1	0.13	half-life [20]: 16 h; clearance [21]: 2.83 mL/min/kg; Tmax [22]: 5 h; Cmax/dose [23]: 70 nM; bioavailability [24]: 9%; Activity [25]: Non-Toxic; Activity [26]: Non-Toxic
50 nM	81 nM	2 nM	> 10000 nM	2280 nM	> 10000 nM	8000 nM	> 10000 nM	9 nM	> 10000 nM	> 10000 nM	Nc1cc(Oc2ccc3c(C(=O)Nc4cccc(C(F)(F)F)c4)cccc3c2)ncn1	Non-Toxic	Non-Toxic	Non-Toxic	1.7 nM	54%	Non-Toxic	Non-Toxic	0.22	0.04	half-life [20]: 4.1 h; clearance [21]: 3 mL/min/kg; Tmax [22]: 4 h; Cmax/dose [23]: 50 nM; bioavailability [24]: 5%; Activity [25]: Non-Toxic; Activity [26]: Non-Toxic
